About 500 (0.14%) of roughly 360,000 compounds were called active.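 The calls were made as follows: active = mean inhibition of at least 70% across replicates, with every replicate also reaching that level; inconclusive = mean inhibition reaches 70% but some replicates fall short; inactive = mean inhibition below 70%.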 This excerpt belongs to a sample that is enriched for actives.
biological target: Protein S100-A4 (Homo sapiens) (UniProt P26447); assay: inhibitors of S100A4-myosin IIA peptide binding, primary screen, biochemical, fluorescence polarization, TAMRA-MyoIIA peptide (AID 652163); conditions: at 10.7 µM, hits give high values
Sequence (P26447 whole entry, looked up): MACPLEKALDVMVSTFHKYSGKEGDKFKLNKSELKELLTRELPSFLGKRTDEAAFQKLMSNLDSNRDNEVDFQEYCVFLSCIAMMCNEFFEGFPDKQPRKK
Outline: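 assay system = human S100A4 monomer with TAMRA-labelled myosin IIA peptide | also added = labelled myosin peptide probe, 5 nM | incubation = 5 min between mix addition and reading | control set = DMSO and TFP controls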

| SMILES | inhibition |
| --- | --- |
| Cc1ccccc1-c1ccc2c(c1)O[C@@H](CN(C)C(=O)Nc1ccc(F)cc1)[C@H](C)CN([C@@H](C)CO)S2(=O)=O | -6.84% (inactive) |
| N#C[C@@H]1[C@@H](c2ccc(-c3ccccc3)cc2)[C@@H](CO)N1C(=O)Cc1ccccc1 | 9.02% (inactive) |
| CCCNC(=O)[C@@H]1[C@@H](CO)[C@@H]2Cn3c(cccc3=O)[C@H]1N2C(=O)C1CCC1 | 6.67% (inactive) |
| CN(C)CC(=O)N[C@H]1CC[C@@H](CCNC(=O)C2CCCC2)O[C@@H]1CO | 4.07% (inactive) |
| CCCNC(=O)N1CC(=O)N2[C@H](CO)[C@@H](c3ccc(-c4ccc(F)cc4)cc3)[C@H]2C1 | 120% (active) |
| O=C(C[C@@H]1C=C[C@@H](NS(=O)(=O)c2ccccc2)[C@H](CO)O1)N1CCN(c2ccccc2)CC1 | 8.62% (inactive) |
| O=C(C[C@@H]1C[C@H]2c3cc(NS(=O)(=O)c4ccc(F)cc4)ccc3O[C@H]2[C@@H](CO)O1)NCc1ccccc1F | -3.71% (inactive) |
| Cn1cnc(S(=O)(=O)N2C[C@H](O)COC[C@@H]3O[C@H](CC(=O)NC4CCCC4)CC[C@H]32)c1 | 126% (active) |
| C[C@H]1CCCCO[C@H](CN(C)S(C)(=O)=O)[C@@H](C)CN([C@@H](C)CO)C(=O)c2cc(NC(=O)C3CCCCC3)ccc2O1 | 3.69% (inactive) |
| Cc1ccc(S(=O)(=O)N(C)C[C@H]2Oc3ccc(NC(=O)Cc4cn(C)c5ccccc45)cc3CC(=O)N([C@@H](C)CO)C[C@H]2C)cc1 | 12.9% (inactive) |
| CCCNC(=O)N[C@@H]1C=C[C@H](CC(=O)NC2CCC2)O[C@H]1CO | 10% (inactive) |
| CCCC#Cc1ccc([C@H]2[C@@H](CO)N3C(=O)CN(C(=O)c4ccncc4)C[C@@H]23)cc1 | -18.5% (inactive) |
| CCCNC(=O)Nc1ccc2c(c1)OC[C@H](C)N(C(=O)C1CCC1)C[C@H](C)[C@@H](OC)CN(C)C2=O | -7.21% (inactive) |
| CC=Cc1ccc2n(c1=O)C[C@H]1[C@H](CO)[C@@H](C(=O)NCCc3cn(C)cn3)[C@@H]2N1C(=O)CC (mixture of isomers) | -3.21% (inactive) |
| COc1cccc(C#Cc2cnc3c(c2)C(=O)N([C@@H](C)CO)C[C@H](C)[C@H](CN(C)CC2CC2)O3)c1 | -46.8% (inactive) |
| N[C@@H]1CC[C@H](CCn2cc(C3CC3)nn2)O[C@@H]1CO | 5.57% (inactive) |
| COC(=O)C(CC#Cc1ccc2c(c1)[C@]1(C(=O)N2)[C@H](c2ccccc2OCCO)N2[C@H](c3ccccc3)[C@H](c3ccccc3)OC(=O)[C@H]2[C@@H]1C(N)=O)C(=O)OC | -5.68% (inactive) |
| C[C@@H]1CN([C@@H](C)CO)C(=O)c2c(c3ccccc3n2C)-c2ccccc2CO[C@@H]1CN(C)Cc1ccc2c(c1)OCCN2C | 1.33% (inactive) |
| O=C(N[C@@H]1CC[C@@H](CCNS(=O)(=O)Cc2ccccc2)O[C@@H]1CO)c1ccccc1F | 3.62% (inactive) |
| C[C@@H]1CN([C@@H](C)CO)C(=O)Cc2cc(NS(C)(=O)=O)ccc2O[C@@H]1CN(C)Cc1ccc2c(c1)OCO2 | -41.9% (inactive) |

| SMILES | inhibition |
| --- | --- |
| CO[C@@H]1CN(C)C(=O)c2ccc(NS(=O)(=O)c3cccc(F)c3)cc2OC[C@H](C)N(C(=O)Cc2cccnc2)C[C@@H]1C | 0.669% (inactive) |
| Cc1noc(C)c1S(=O)(=O)N(C)C[C@@H]1OCCCC[C@@H](C)Oc2ccc(NS(=O)(=O)c3ccccc3)cc2C(=O)N([C@H](C)CO)C[C@@H]1C | -6.41% (inactive) |
| O=C(Nc1nccs1)[C@@H]1[C@@H](CO)[C@@H]2Cn3c(ccc(-c4cccnc4)c3=O)[C@@H]2N1CC1CC1 | 5.29% (inactive) |
| C[C@@H]1CN([C@@H](C)CO)C(=O)Cc2cc(NC(=O)Cc3ccccc3)ccc2O[C@@H]1CN(C)C(=O)Nc1ccc2c(c1)OCO2 | -20.2% (inactive) |
| O=C(C[C@@H]1CC[C@H]2[C@@H](COC[C@H](O)CN2S(=O)(=O)c2ccc(F)cc2)O1)N[C@H]1CCN(Cc2ccccc2)C1 | 2.74% (inactive) |
| O=C(C[C@@H]1CC[C@@H](NC(=O)Nc2ccc(F)cc2)[C@@H](CO)O1)NCCN1CCCC1 | -3.14% (inactive) |
| COCC#Cc1ccc2c(c1)O[C@H](CN(C)CC1CC1)[C@H](C)CN([C@H](C)CO)S2(=O)=O | 4.13% (inactive) |
| C=CCN1C(=O)[C@]2(O[C@H](CCn3cc(CCO)nn3)[C@@H]([Si](C)(C)c3ccc(OC)cc3)[C@@H]2C)c2cc(N3CCOC3=O)ccc21 | 10.3% (inactive) |
| COc1ccccc1NC(=O)N[C@H]1CC[C@H](CCNS(=O)(=O)c2ccc(Cl)cc2)O[C@H]1CO | 107% (active) |
| COCC(=O)N1[C@H](CO)[C@H](c2ccccc2)C12CN(C(=O)NC1CCCCC1)C2 | 14.7% (inactive) |
| CN(C)C(=O)[C@@H]1[C@@H](CO)[C@@H]2Cn3c(ccc(C4=CCCC4)c3=O)[C@H]1N2Cc1ccccn1 | 6.14% (inactive) |
| CCOc1ccc(N(CC(=O)NCCOc2ccccc2OC)S(=O)(=O)c2ccccc2)cc1 | 116% (active) |
| COc1ccccc1-c1cnc2c(c1)C(=O)N([C@H](C)CO)C[C@H](C)[C@@H](CN(C)CC1CCOCC1)O2 | -8.2% (inactive) |
| CCCN1C[C@@H](C)[C@@H](OC)CN(C)C(=O)c2cc(NC(=O)CC(F)(F)F)ccc2OC[C@H]1C | -32.9% (inactive) |
| CCCNC(=O)N1CC(=O)N2[C@@H](CO)[C@H](c3ccc(-c4ccc(C)cc4)cc3)[C@@H]2C1 | 14% (inactive) |
| C[C@@H]1CN([C@H](C)CO)C(=O)c2cc(NS(=O)(=O)c3cccs3)ccc2O[C@@H](C)CCCCO[C@H]1CN(C)Cc1ccc(C(F)(F)F)cc1 | 15.3% (inactive) |
| CN1c2ccc(-c3cccc(F)c3)cc2[C@H]2[C@H](CCN2C(=O)c2cccc(F)c2)[C@H]1CO | -3.81% (inactive) |
| O=C(C[C@@H]1CC[C@@H]2[C@H](COC[C@@H](O)CN2S(=O)(=O)c2ccccc2)O1)NCC1CCCCC1 | -4.89% (inactive) |
| CO[C@H]1CN(C)C(=O)c2cc(NS(=O)(=O)c3ccc(C)cc3)ccc2OC[C@H](C)NC[C@H]1C | 7.5% (inactive) |
| CCCN1[C@H](C(=O)N2CCCCC2)[C@@H](CO)[C@@H]2Cn3c(ccc(-c4ccccc4F)c3=O)[C@@H]21 | 89.8% (active) |

| SMILES | inhibition |
| --- | --- |
| O=C(Nc1ccccc1F)N[C@H]1CC[C@@H](CCNS(=O)(=O)c2ccc(F)cc2)O[C@@H]1CO | -5.07% (inactive) |
| CC(C)NC(=O)N(C)C[C@@H]1Oc2cc(C#C[C@H](C)O)ccc2S(=O)(=O)N([C@@H](C)CO)C[C@H]1C | -1.62% (inactive) |
| CC(=O)N1Cc2cc(C(=O)NCc3cc(F)cc(F)c3)nc(-c3cccc(C4=CCCC4)c3)c2[C@@H]1CCO | -14.1% (inactive) |
| COc1ccc(CN(C)C[C@H]2Oc3ccc(NS(=O)(=O)c4ccc(C)cc4)cc3C(=O)N([C@@H](C)CO)C[C@H]2C)cc1 | -4.3% (inactive) |
| COc1ccc(S(=O)(=O)N(C)C[C@H]2Oc3ccc(NC(=O)Nc4c(C)noc4C)cc3C(=O)N([C@@H](C)CO)C[C@@H]2C)cc1 | -9.31% (inactive) |
| CCCC(=O)Nc1ccc2c(c1)C(=O)N(C)C[C@H](OC)[C@@H](C)CN(C(C)=O)[C@H](C)CO2 | 3.22% (inactive) |
| C[C@@H]1CN([C@H](C)CO)C(=O)c2cccc(NC(=O)c3ccncc3)c2O[C@@H]1CN(C)C | 111% (active) |
| C[C@@H]1CN([C@@H](C)CO)S(=O)(=O)c2ccc(C#CCC3CCCC3)cc2O[C@H]1CN(C)Cc1ccc(C(=O)O)cc1 | -3.27% (inactive) |
| CCC(=O)N1CC2(CN(Cc3ccc(Cl)cc3)C2)c2c([nH]c3cc(OC)ccc23)[C@@H]1CO | -4.36% (inactive) |
| COc1cccc(S(=O)(=O)N[C@@H]2C=C[C@H](CC(=O)NC3CCC3)O[C@@H]2CO)c1 | 11.1% (inactive) |
| CC(C)C#Cc1ccc2c(c1)O[C@@H](CN(C)C(=O)Nc1ccccc1)[C@H](C)CN([C@H](C)CO)S2(=O)=O | 15.5% (inactive) |
| CN(C)C(=O)c1ccc(-c2ccc([C@@H]3[C@@H](CO)N4CCCCN(CC5CC5)C[C@H]34)cc2)cc1 | 11.7% (inactive) |
| COCC#Cc1cnc2c(c1)C(=O)N([C@@H](C)CO)C[C@@H](C)[C@H](CN(C)C(=O)Nc1ccccc1OC)O2 | 5.05% (inactive) |
| Cc1noc(C)c1S(=O)(=O)N(C)C[C@H]1OCc2cn(nn2)CCCC(=O)N([C@H](C)CO)C[C@H]1C | -10.8% (inactive) |
| COC(=O)c1c(NC(=O)CSc2nncs2)sc2c1CCCCC2 | -2.13% (inactive) |
| COc1cccc2c1C(=O)c1c(O)c3c(c(O)c1C2=O)CC(O)(C(C)=NNC(=O)c1ccc(Cl)c(Cl)c1)CC3OC1CC(N)C(O)C(C)O1 (stereo not given) | 189% (active) |
| COc1ccc(CN(C)C[C@@H]2OCCCC[C@H](C)Oc3ccc(NS(=O)(=O)c4ccc(F)cc4)cc3C(=O)N([C@@H](C)CO)C[C@@H]2C)cc1 | -2.85% (inactive) |
| CN1C(=O)c2cc(NC(=O)C3CCCC3)ccc2OC[C@H]2O[C@H](CC(=O)NCc3ccccc3F)CC[C@H]21 | -2.52% (inactive) |
| C[C@@H]1CN([C@@H](C)CO)C(=O)c2cccc(NC(=O)Nc3ccc(F)cc3)c2O[C@@H]1CN(C)Cc1ccc(C(=O)O)cc1 | 16.9% (inactive) |
| C[C@@H]1CN([C@@H](C)CO)C(=O)c2cc(NC(=O)c3ccncc3)ccc2O[C@@H]1CN(C)Cc1ccncc1 | 106% (active) |

Source: PubChem BioAssay AID652163 (Broad Institute, 2013)
